MEKK3 PB1 HTS: raises or lowers MEK5 binding to the human MEKK3 PB1 domain | Q99759 | bead-based flow cytometry, Alexa488-MEK5 binding to MEKK3; actives lie on both sides; 0 = blocked by unlabeled MEK5, 100 = vehicle | binding response (% of control), % at 10 µM | 290,000 compounds, 1.4% hits;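 active means binding response more than 3 SD above or below the average of its plate-row segment, actives on both sides; inconclusive means wells at one plate position flagged as instrument error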;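 further: Alexa488 bead fluorescence after subtracting the streptavidin-only scavenger bead signal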
Target sequence (Q99759 whole entry, looked up, the tested form may be a part): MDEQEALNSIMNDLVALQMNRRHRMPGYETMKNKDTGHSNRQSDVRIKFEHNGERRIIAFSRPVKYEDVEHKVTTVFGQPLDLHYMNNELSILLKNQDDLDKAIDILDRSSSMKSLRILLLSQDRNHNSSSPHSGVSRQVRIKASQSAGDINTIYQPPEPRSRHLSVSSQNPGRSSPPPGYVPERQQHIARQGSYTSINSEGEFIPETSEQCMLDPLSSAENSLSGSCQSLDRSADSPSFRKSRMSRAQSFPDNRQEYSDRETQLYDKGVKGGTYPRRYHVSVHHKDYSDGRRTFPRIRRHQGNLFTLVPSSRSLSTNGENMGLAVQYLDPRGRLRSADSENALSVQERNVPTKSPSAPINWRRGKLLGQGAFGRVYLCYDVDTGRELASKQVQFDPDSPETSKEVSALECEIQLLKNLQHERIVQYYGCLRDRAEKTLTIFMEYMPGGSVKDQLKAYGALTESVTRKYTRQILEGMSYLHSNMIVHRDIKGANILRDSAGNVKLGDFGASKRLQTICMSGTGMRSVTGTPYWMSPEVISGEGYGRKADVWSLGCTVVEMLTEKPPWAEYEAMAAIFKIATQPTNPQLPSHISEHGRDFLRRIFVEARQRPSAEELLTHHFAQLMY
MEKK2mut PB1 HTS: signal of MEK5 binding to mutant human MEKK2 PB1 domain; bead flow cytometry, Alexa488-MEK5 binding to MEKK2 mutant; percent response, % at 10 µM; 290,000 compounds, 0.35% hits; in the data active means percent response above about 24%, passing the limit was not always enough
UCH37 inh: blocks the human deubiquitinase UCH37. Q9Y5K5. purified proteasome/UCH37, Ub-AMC cleavage fluorescence. inhibition, % (no concentration beside the values). 330,000 compounds, 0.33% hits;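 active means mean inhibition over replicate wells above about 20%, limit read from the data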;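 further: 0% = compound-free wells with enzyme and 100% = wells lacking proteasome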
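Material: human UCH37 enzyme supplied as purified proteasome complex. Measure: % inhibition of Ub-AMC cleavage fluorescence. Medium: pH 7.4 Tris-HCl (50 mM) with ovalbumin, ATP-MgCl2, DTT. Times: 30 min preincubation with enzyme, 25 min cleavage at room temperature. Detection: AMC fluorescence intensity at 355/460 nm.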
UBC13 polyUb: inhibitors of human UBC13 polyubiquitin chain formation. TR-FRET. inhibition, % at 20 µM. 330,000 compounds, 0.47% hits; in the data active means inhibition above about 45%, passing the limit was not always enough; inconclusive means no clear call, values can overlap the other calls
Target sequence (P61088 whole entry, looked up): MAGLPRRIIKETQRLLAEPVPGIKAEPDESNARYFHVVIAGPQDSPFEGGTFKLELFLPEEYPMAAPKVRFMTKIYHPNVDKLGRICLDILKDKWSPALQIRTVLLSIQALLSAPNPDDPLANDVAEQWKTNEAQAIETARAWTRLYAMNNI
MEKK2 WT-MEK5: raises or lowers MEK5 binding to wildtype human MEKK2 PB1 domain | bead flow cytometry, Alexa488-MEK5 binding to MEKK2 WT; actives lie on both sides | Q9Y2U5 | 290,000 compounds, 1.1% hits | AID 1531 | binding response (% of control), % at 10 µM; in the data active means binding response below about 67% or above about 130%; inconclusive means no clear call, values can overlap the other calls; inactive means in between
Apaf-1 inh: inhibitors of human Apaf-1 apoptosome; O14727; reconstituted apoptosome caspase-3 activity, DEVD-Rh110 fluorescence; inhibition, % at 20 µM; 330,000 compounds, 0.71% hits; AID 489030; active means inhibition of at least 40% at 20 µM;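 further: plate controls were DMSO wells for no effect and DEVD-CHO caspase inhibitor wells for full effect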
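Material: reconstituted apoptosome with Apaf-1, cytochrome c, caspase-9, procaspase-3, dATP / Buffer or medium: pH 7.5 Hepes buffer with CHAPS, BSA, DTT / Also added: cytochrome c with DEVD-Rh110 / Schedule: compound with Apaf-1, dATP, procaspase-3 30 min, then 50 min reaction, room temperature / Technique: rhodamine 110 fluorescence at Ex 480/Em 540 nm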
Apaf-1 inh conf: confirmation of Apaf-1 inhibitors; inhibition, % at 20 µM; 1,800 compounds, 25% hits; shares compounds with Apaf-1 inh; reconstituted apoptosome, caspase-3 DEVD-Rh110 fluorescence; AID 504614;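 active means mean inhibition of at least 40% at 20 µM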;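 further: plate controls were DMSO wells for no effect and DEVD-CHO caspase inhibitor control wells for full effect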
Rh110 interf inh: Rh110 signal interference in Apaf-1 inhibitor counter-screen; shares compounds with Apaf-1 inh; Rh110 fluorescence interference, quenched caspase reaction; activation (fluorescence interference), % at 20 µM; 1,800 tested, under 10 active; AID 504615;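 active means signal rise of 40% or more at 20 µM, treated as a fluorescence artifact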
Fluor interf inh: Apaf-1 inhibitor counter-screen fluorescence artifact | shares compounds with Apaf-1 inh | fluorescence interference counterscreen, Apaf-1 assay format | IC50, µM | 460 tested, under 10 active; call rule not given here
An asterisk follows results filed as active; u = inconclusive; x = no result given. The list is not random: actives were taken first. Their share in the collection is about 3%.

SMILES | MEKK3 PB1 HTS | MEKK2mut PB1 HTS | UCH37 inh | UBC13 polyUb | MEKK2 WT-MEK5 | Apaf-1 inh | Apaf-1 inh conf | Rh110 interf inh | others
Cc1cccc2sc(N(CCCN(C)C)C(=O)c3ccc(S(=O)(=O)N4CCc5ccccc5C4)cc3)nc12 | 108.0 | 51.0* | 2.5 | 39.2 | 216.0* | 62.6* | 25.1 | -6.1
C#CCOCCOCCOCCNc1nc(N2CCN(C(=O)[C@H](CC(N)=O)n3cc(C(N)[C@@H](C)CC)nn3)CC2)nc(N2CCN(C(=O)[C@H](CCCCN)n3cc([C@@H](N)CC(N)=O)nn3)CC2)n1 (stereo not given in full) | x | x | 2.4 | 14.7 | x | 5.5 | x | x
CS(=O)(=O)N1N=C(c2ccccc2)CC1c1ccc2nccnc2c1 (stereo not given) | 98.0 | -1.0 | 3.3 | 3.5 | 103.0 | 3.1 | x | x
CCOc1ccc(/C=C/[N+](=O)[O-])c2ccccc12 | 100.0 | -11.0 | 1.9 | -44.1 | 79.0 | 80.5* | 23.9 | 1.5
COc1ccc2sc(-c3ccccc3OC)c(-c3ccc(OCCN4CCOCC4)cc3)c2c1 | x | x | 0.4 | x | x | 28.4 | x | x
COc1ccc(C(C(=O)NC(C)(C)C)N(C(=O)CCC(=O)Nc2cc(C)on2)c2ccc3c(c2)OCCO3)cc1 (stereo not given) | 101.0 | 1.0 | 1.3 | -2.6 | 97.0 | 24.3 | x | x
CCc1nnc(NC(=O)Cc2sc(C)nc2-c2ccc(C)cc2)s1 | 102.0 | 4.0 | 4.5 | -11.5 | 100.0 | 2.0 | x | x
O=c1cc(CSc2ccc(Cl)cc2)nc2nc[nH]n12 | 103.0 | 3.0 | -0.2 | -10.6 | 108.0 | 15.5 | x | x
[O-]/C(=C(\C(=S)Nc1cccc2ccccc12)[n+]1ccccc1)c1ccc(Cl)s1 | 99.0 | 0.0 | 3.0 | -11.6 | 101.0 | 47.0* | 15.2 | -1.7
Cc1ccc(-n2c(SCC(=O)N3CCCc4ccccc43)nnc2-c2cccnc2)c(C)c1 | 97.0 | 3.0 | 1.6 | 5.6 | 91.0 | 1.4 | x | x
O=C(O)CC(NC(=O)c1sc2ccccc2c1Cl)c1ccc(OC2CCCC2)cc1 (stereo not given) | 91.0 | -3.0 | 1.3 | -13.6 | 93.0 | 44.4* | 10.6 | 1.0
Cc1ccc(N(C)S(=O)(=O)c2cccc(C(=O)Nc3ccc(C)cn3)c2)cc1 | x | x | 0.9 | 16.1 | x | 44.7* | 37.8 | -2.1
CCCC1=Nc2cc(C(=O)NCCCOCC)ccc2Sc2ccccc21 | 100.0 | 1.0 | 2.0 | -0.9 | 100.0 | 45.4* | 2.6 | -0.9
CC(C)(C)c1ccc(OCCCCCCN2CCNCC2)cc1 | x | x | 2.6 | 15.1 | x | -11.0 | x | x
Cc1ccc(S(=O)(=O)NCC(C)NS(=O)(=O)c2ccccc2[N+](=O)[O-])cc1 (stereo not given) | 106.0 | 15.0 | 3.2 | 3.9 | 106.0 | -3.8 | x | x
Cc1nn(-c2ccccc2)c2c1C(c1ccccc1)C(C#N)=C(N)O2 (stereo not given) | 104.0 | 6.0 | 0.2 | -30.9 | 100.0 | 96.5* | 14.6 | -2.1
O=C(NC(=S)NCCC1=CCCCC1)c1ccccc1Br | 104.0 | -3.0 | x | -6.5 | 96.0 | 10.0 | x | x
CCC(CO)Oc1cc(NCc2ccc(C)cc2)c2ncn(C(C)C)c2c1 (stereo not given) | x | x | 1.0 | -8.6 | x | 41.0* | 21.5 | 4.2
O=C(O)c1ccccc1C(=O)NC1CCN(c2nccc(C(F)(F)F)n2)CC1 | 106.0 | 7.0 | 2.0 | -1.0 | 104.0 | -3.3 | x | x
CCC(=Nc1ccc(N)cc1)C1=C(O)C(C(=O)OC)C(C)(C)CC1=O (stereo not given) | 99.0 | 3.0 | 4.8 | -7.0 | 100.0 | 61.5* | 18.7 | 1.6
O=c1cc(-c2ccc(F)cc2)[nH][nH]1 | 93.0 | -3.0 | 4.1 | -14.3 | 93.0 | 50.3* | 2.2 | -7.6
COc1ccc(Br)cc1[C@H]1[C@@H]2C=CCC[C@@]2(C)C(=O)N1Cc1ccccc1 | 99.0 | 1.0 | 2.1 | 13.1 | 94.0 | 21.8 | x | x
CCN(CC(=O)Nc1cc(S(=O)(=O)N2CCOCC2)ccc1Cl)Cc1ccccc1 | x | x | 2.3 | 17.0 | x | 42.0* | 29.1 | 8.9
CC(=O)N1CCN(C(=S)Nc2ccc(SC(F)F)cc2)CC1 | 98.0 | 2.0 | 1.5 | -8.0 | 102.0 | 96.0* | 14.4 | 10.6
CCOC(=O)C1=C(CN2CCN(c3ccc(F)cc3)CC2)NC(=O)NC1c1cccs1 (stereo not given) | 99.0 | 3.0 | 6.3 | 0.3 | 101.0 | 41.2* | 22.7 | 13.9
SMILES | MEKK3 PB1 HTS | MEKK2mut PB1 HTS | UCH37 inh | UBC13 polyUb | MEKK2 WT-MEK5 | Apaf-1 inh | Apaf-1 inh conf | Rh110 interf inh | others
O=C(C[n+]1ccc(/C=N/O)cc1)N(Cc1ccccc1)Cc1ccccc1 | 109.0 | -2.0 | x | -0.4 | 106.0 | -0.9 | x | x
CC1(C)Nc2ccc(O)cc2-c2c1ssc2=S | 106.0 | 14.0 | 5.3 | -24.7 | 104.0 | 51.3* | 33.6 | 15.2
CN(CCO)c1nc(N)c2c(N)nc3c(c2c1C#N)CC(=O)N3Cc1cccs1 | 107.0 | -2.0 | -250.7 | -13.9 | 104.0 | 77.1* | 15.0 | 4.1
O=C(Cc1ccccc1)NC1(O)C(=O)c2ccccc2C1=O | 106.0 | 1.0 | x | -21.1 | 105.0 | 85.4* | 69.0* | 6.7 | Fluor interf inh=>100
CCCCn1c(-c2ccc(OC(F)F)cc2)nc2c1c(=O)[nH]c(=O)n2CC(C)C | 93.0 | -4.0 | -8.6 | 1.8 | 92.0 | 31.6 | x | x
COCCN=C1N[C@@H](c2cccc(C(F)(F)F)c2)C(C(=O)OC)=C(C)N1Cc1ccccc1 | 103.0 | 12.0 | -1.9 | 6.4 | 114.0 | 26.3 | x | x
CN(C=[N+](C)C)c1cccc2c1C(=O)c1ccccc1C2=O | 127.0 | 1.0 | 3.2 | -41.6 | 102.0 | 43.0* | 21.2 | 13.2
CC(O)CCc1nc2ccc(C(=O)O)cc2[nH]1 (stereo not given) | x | x | 6.2 | 2.5 | x | -8.6 | x | x
CC(C)N(C(=O)[C@H]1C[C@H](CC(=O)NCCC2=CCCCC2)C(=O)N2CCc3c([nH]c4ccc(Cl)cc34)[C@]12C)C(C)C | x | x | 2.0 | x | x | 43.9* | 22.9 | 11.7
COc1cc2ccc3c(CCN(C)C)cc(OC)c(OC)c3c2cc1OC | 104.0 | 5.0 | -4.6 | -3.2 | 113.0 | -3.2 | x | x
N#Cc1nc(-c2ccco2)oc1N1CCc2ccccc2C1 | 103.0 | 2.0 | -83.2 | 3.0 | 103.0 | 51.7* | 24.7 | 21.3
C#CCOCCOCCOCCNc1nc(N2CCOCC2)nc(N2CCN(C(=O)[C@H](Cc3cc4ccccc4[nH]3)n3cc([C@@H](N)CC(C)C)nn3)CC2)n1 | 107.0 | 25.0 | 4.2 | 27.5 | 136.0 | 14.6 | x | x
Cc1c(NC(=S)NN=Cc2cc([N+](=O)[O-])ccc2O)c(=O)n(-c2ccccc2)n1C | x | x | 12.3 | x | x | x | x | x
